Measured values from ChEMBL document CHEMBL1126126, “Development, synthesis, and biological evaluation of (-)-trans-(2S,5S)-2-[3-[(2-oxopropyl)sulfonyl]-4-n-propoxy-5-(3- hydroxypropoxy)-phenyl]-5-(3,4,5-trimethoxyphenyl)tetrahydrofuran, a potent orally active platelet-activating factor (PAF) antagonist and its water-soluble prodrug phosphate ester” (J Med Chem, 1992).
Values after ≈ are worked out from the molar mass of the structure shown. Active and inactive are the calls of the source. No cut-off for these calls is given here.

Columns and labels:
[1] = target: Leukotriene B4 receptor 1 (Homo sapiens) (UniProt Q15722); test: (§1) Effect on uM; no effect
[2] = target: T1, Cysteinyl leukotriene receptor 1 (Cavia porcellus) (UniProt Q2NNR5); test: as §1
T1 sequence (whole entry): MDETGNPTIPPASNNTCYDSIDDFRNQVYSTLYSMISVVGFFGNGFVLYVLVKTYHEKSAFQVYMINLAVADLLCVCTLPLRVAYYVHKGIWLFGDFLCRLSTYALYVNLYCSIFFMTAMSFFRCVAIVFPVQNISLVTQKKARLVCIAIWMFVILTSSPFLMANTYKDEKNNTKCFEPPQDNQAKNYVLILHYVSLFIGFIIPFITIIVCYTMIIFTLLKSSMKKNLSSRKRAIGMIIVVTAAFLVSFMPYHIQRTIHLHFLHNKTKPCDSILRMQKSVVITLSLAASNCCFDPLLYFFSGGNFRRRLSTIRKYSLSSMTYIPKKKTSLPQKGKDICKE

[3] = target: T2, C5a anaphylatoxin chemotactic receptor 1 (Homo sapiens) (UniProt P21730); test: as §1
T2 sequence (whole entry): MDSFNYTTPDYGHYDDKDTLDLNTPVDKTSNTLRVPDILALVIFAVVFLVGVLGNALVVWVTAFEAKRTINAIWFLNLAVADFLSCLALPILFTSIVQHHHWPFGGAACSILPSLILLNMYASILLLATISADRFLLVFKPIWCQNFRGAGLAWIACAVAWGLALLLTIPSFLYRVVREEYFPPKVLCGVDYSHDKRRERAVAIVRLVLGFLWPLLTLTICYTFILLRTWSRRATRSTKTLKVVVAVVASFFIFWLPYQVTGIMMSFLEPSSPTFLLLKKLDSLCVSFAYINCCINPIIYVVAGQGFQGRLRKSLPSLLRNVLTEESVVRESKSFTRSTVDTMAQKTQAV

[4] = Water solubility at pH 7.4; assay type: physicochemical
Procedure, shortened: (§2)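 Compound combined with buffered solution at the stated pH, sonicated, shaken 1 h and filtered. Filtrate concentration measured by UV against standards of known concentration; reported in mg/mL.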

[5] = species: Homo sapiens; test: Inhibitory activity against PAF-induced aggregation of human platelets suspended in plasma; assay type: functional
[6] = test system: Rattus norvegicus; test: In vivo inhibitory activity against PAF induced plasma level of N-acetyl-beta-D-glucosaminidase (NAGA) and hematocrit (plasma extravasation) in male rat after p.o. administration; assay type: functional; conditions: po
[7] = test system: Rattus norvegicus; test: In vivo inhibitory activity against PAF induced plasma level of N-acetyl-beta-D-glucosaminidase (NAGA) and hematocrit (plasma extravasation) in female rat after p.o. administration; assay type: functional; conditions: po
[8] = test system: Cavia porcellus; test: In vivo inhibitory activity against PAF induced bronchoconstriction in male guinea pigs; assay type: functional; conditions: read-out: ID50 (the source's name)
[9] = Water solubility was determined; assay type: ADME; procedure, shortened: as §2
[10] = test system: Rattus norvegicus; test: In vivo inhibitory activity against PAF induced plasma level of N-acetyl-beta-D-glucosaminidase (NAGA) and hematocrit (plasma extravasation) in male rat after i.v. administration; assay type: functional; conditions: iv
[11] = Water solubility at pH 6; assay type: physicochemical; procedure, shortened: as §2
[12] = test system: Angiotensin II receptor (Oryctolagus cuniculus); test: Effect on uM; no effect
[13] = test system: Rattus norvegicus; test: Effect against PAF induced plasma level of N-acetyl-beta-D-glucosaminidase (NAGA) and plasma extravasation in male rat at a dose of 1 mg/kg by single administration after 6 hour; assay type: functional
[14] = test system: Cavia porcellus; test: In vivo inhibitory activity against PAF induced bronchoconstriction in female guinea pigs; assay type: functional; conditions: read-out: ID50 (the source's name)
[15] = Water solubility at pH 5; assay type: physicochemical; procedure, shortened: as §2
[16] = species: Homo sapiens; test: Inhibitory activity against PAF-induced aggregation of human platelets suspended in buffer [washed platelets (WP)]; assay type: functional
[17] = target: Platelet-activating factor receptor (Homo sapiens, UniProt P25105); test: Inhibition of the binding of [3H]C18-Platelet activating factor to human platelet membrane preparation
Sequence of Platelet-activating factor receptor (P25105 whole entry): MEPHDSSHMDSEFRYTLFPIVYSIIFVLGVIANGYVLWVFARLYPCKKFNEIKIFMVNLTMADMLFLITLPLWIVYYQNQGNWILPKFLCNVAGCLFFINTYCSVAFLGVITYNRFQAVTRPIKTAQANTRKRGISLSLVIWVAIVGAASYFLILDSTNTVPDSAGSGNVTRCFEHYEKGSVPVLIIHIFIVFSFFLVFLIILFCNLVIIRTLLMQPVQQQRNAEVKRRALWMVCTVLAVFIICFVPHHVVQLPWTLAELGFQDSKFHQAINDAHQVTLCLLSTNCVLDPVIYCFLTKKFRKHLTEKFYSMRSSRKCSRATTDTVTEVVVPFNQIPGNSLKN

Sequence of Leukotriene B4 receptor 1 (Homo sapiens) (Q15722 whole entry): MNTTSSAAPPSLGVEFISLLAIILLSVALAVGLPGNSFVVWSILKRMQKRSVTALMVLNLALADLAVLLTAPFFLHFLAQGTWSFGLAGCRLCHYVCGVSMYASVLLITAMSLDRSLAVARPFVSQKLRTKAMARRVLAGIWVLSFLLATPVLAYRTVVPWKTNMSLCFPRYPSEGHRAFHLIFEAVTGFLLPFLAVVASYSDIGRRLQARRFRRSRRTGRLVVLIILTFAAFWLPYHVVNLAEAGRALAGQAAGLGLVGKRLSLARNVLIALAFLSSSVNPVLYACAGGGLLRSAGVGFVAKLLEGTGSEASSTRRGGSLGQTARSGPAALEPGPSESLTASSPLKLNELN

inhibition [1]	inhibition [2]	IC50 [5] [nM]	solubility [9] [µg/mL]	solubility [11] [µg/mL]	solubility [15] [µg/mL]	SMILES	inhibition [3]	ED50 [6] [mg/kg]	ED50 [7] [mg/kg]	ED50 [8] [mg/kg]	ED50 [10] [mg/kg]	IC50 [17] [nM]	also measured
inactive	inactive					CCCOc1c(OCCCOP(=O)([O-])O)cc([C@@H]2CC[C@@H](c3cc(OC)c(OC)c(OC)c3)O2)cc1S(=O)(=O)CC(C)=O.[K+]	inactive						solubility [4]: > 30000 µg/mL
		55	2 (≈ 3.92 µM)			CCCOc1c(OC)cc([C@@H]2CC[C@@H](c3cc(OC)c(OC)c(OC)c3)O2)cc1S(=O)(=O)CCO		2.3	0.1	0.19	0.1		
inactive	inactive		100 (≈ 176 µM)			CCCOc1c(OCCCO)cc([C@@H]2CC[C@@H](c3cc(OC)c(OC)c(OC)c3)O2)cc1S(=O)(=O)CC(C)=O	inactive						

The next lines start with the compound.

SMILES	inhibition [1]	inhibition [2]	IC50 [5] [nM]	solubility [9] [µg/mL]	solubility [11] [µg/mL]	solubility [15] [µg/mL]	inhibition [3]	ED50 [6] [mg/kg]	ED50 [7] [mg/kg]	ED50 [8] [mg/kg]	ED50 [10] [mg/kg]	IC50 [17] [nM]	also measured
CCCOc1c(OCCCN2CCOCC2)cc([C@@H]2CC[C@@H](c3cc(OC)c(OC)c(OC)c3)O2)cc1S(=O)(=O)CC(C)=O	inactive	inactive	19		900 (≈ 1420 µM)	5400 (≈ 8490 µM)	inactive	0.15	0.2	0.06	0.037	2.5	inhibition [12]: inactive; inhibition in vivo at 1 mg/kg [13]: 60%; ED50 [14]: 0.04 mg/kg; IC50 [16]: 1 nM
CCCOc1c(OCCCn2ccnc2)cc([C@@H]2CC[C@@H](c3cc(OC)c(OC)c(OC)c3)O2)cc1S(=O)(=O)CC(C)=O	inactive	inactive			800 (≈ 1300 µM)	5500 (≈ 8920 µM)	inactive						
CCCOc1c(OC)cc([C@H]2CC[C@H](c3cc(OC)c(OC)c(OC)c3)O2)cc1S(C)(=O)=O (single isomer, unassigned)												9	
